For 167 variants, yeast fitness results are on record in the RNAGym collection of RNA variant scans (doi:10.1126/science.aae0568).

This sample holds only a part of the variants without activity. Some results are limits rather than exact numbers.

B1: tRNA (parent)
chain: GUUCCGUUGGCGUAAUGGUAACGCGUCUCCCUCCUAAGGAGAAGACUGCGGGUUCGAGUCCCGUACGGAACG

In the series the parent is B1. As to the kind of experiment: yeast fitness relative to wild type (ratio to wild type); higher = fitter; tRNA-Arg(CCU), competitive growth, 37 C, YPD. In a few lines:
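A pool of Saccharomyces cerevisiae strains, each with a tRNA-Arg(CCU) gene variant at the native genomic locus, was competed in YPD at 37°C for 24 hours across six parallel replicates. The variants had been chemically synthesised at a 3% per-site mutation rate over 69 sites, and gene amplicons before and after competition were read by 100-nucleotide paired-end sequencing. Darwinian fitness relative to wild type rested on changes in genotype frequencies. Genotypes required ≥ 100 starting reads, and estimates < 0.5 were set to 0.5.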
As for C5G C55A A57U, the yeast fitness is 0.55. For C5G G51A G68C the value was not above 0.5. As for C5G U28A C34G C46A, the figure is not above 0.5; as for C5U A14C C46A G63C A69U, not above 0.5; as for C5U A15U C29U C31U C34U C55U, not above 0.5. As for C5G C46U G67A, the figure is 0.683; as for C5G G17A A40C U59C, 0.723.

On to C5G G9A A43G G48C, for which the yeast fitness is not above 0.5. Regarding C5G G48C C49U U54G A65G C66A, the yeast fitness is not above 0.5. As for C5G G18A G25A A42G, the figure is not above 0.5; as for C5G G25A C46A, 0.651. As to C5G G10A C30U A42C A70G, the yeast fitness was not above 0.5. In the case of C5U A15G A42U, the yeast fitness worked out at 0.703. Take C5G G17C G23C A57C: the yeast fitness was not above 0.5. As for C5G U28A C55G, the figure is not above 0.5; as for C5U A20U C30A G67A A70G, 0.657; as for C5G C33A A42G A57G, not above 0.5. With C5G U8G G63A, the yeast fitness is not above 0.5.

With C5G U8A A42C G48C, the yeast fitness was not above 0.5. Consider C5G C46U G50A, for which the yeast fitness was 0.731.

As to C5U A20C U32C A40U G50A G52A, the yeast fitness was not above 0.5.

Regarding C5G C30U U54A, the yeast fitness turned out to be 0.601. As for C5G C34A G50C, the figure is not above 0.5. Turning to C5G U8C G41A, the yeast fitness is not above 0.5. For the variant C5G C31U, the yeast fitness came out at 0.867. As for C5G U7G G23C C31U C49U, the figure is not above 0.5; as for C5G U7C G23A, not above 0.5. As for C5G G51A C62G, the figure is not above 0.5. In the case of C5G C33A G41C U54C, the yeast fitness was not above 0.5. As for C5G C34G A40G G48C G63A C66U, the figure is not above 0.5. On to C5G G10C G52A U54A, for which the yeast fitness was 0.55. Turning to C5G C55G A65C G67A, the yeast fitness is not above 0.5. As for C5G G44C C49G, the yeast fitness stood at 0.521. As for C5G C60G C62G G67C A69U, the figure is 0.654. Take C5G G6A C24U: the yeast fitness stood at 0.577.

Turning to C5G G6A U47A G68C, the yeast fitness was determined as 0.546. As for C5U A20U, the yeast fitness is 0.94. As for C5G C33U G44C, the yeast fitness was not above 0.5.

With C5U A14U U16A C66U, the yeast fitness stood at 0.511.

As for C5G G39C A69U, the yeast fitness was 0.538. For C5U A14U C31A C46U G48A C49U the value was 0.568. On to C5U A14C U19C, for which the yeast fitness stood at 0.528.

C5G G17A G18A: the yeast fitness amounted to 0.553. As for C5G G25A A65G, the figure is 0.763; as for C5U A15G A20U A42G G63C, 0.65; as for C5G C46A G48A U64G, 0.546. For C5G G67U, the yeast fitness worked out at 0.859.

For C5G U13A C22G C29G A40U U54C C61G G67A, the yeast fitness is not above 0.5. Regarding C5G G6C A21U, the yeast fitness worked out at 0.544. In the case of C5G G17C G23C, the yeast fitness was not above 0.5. For the variant C5G G17U A45U G68C, the yeast fitness was not above 0.5.

Regarding C5G C46G, the yeast fitness turned out to be 0.751. In the case of C5G G9A C61U, the yeast fitness was not above 0.5. For C5U A15G the value was 0.912.

As to C5G U13G C29U A40G G68A A70C, the yeast fitness was not above 0.5. With C5U A15C G23C, the yeast fitness is not above 0.5. For C5G U64G the value was 0.86; for C5G U7C G10A C29G, not above 0.5.

Take C5U A20C C29A: the yeast fitness stood at 0.666.

For C5U A14G G50C C55U A57G, the yeast fitness amounted to 0.675. As for C5G C55G, the figure is 0.685.

Regarding C5G G12C C33U G68C, the yeast fitness turned out to be 0.612. For C5G C31U G41C A43C C60G the value was not above 0.5; for C5G U7A C11U A36C G38A G44C, 0.589; for C5G G9C C33A U35C C46U C49U G52C C61U C66U, not above 0.5.

On to C5G G25C, for which the yeast fitness worked out at 1.06. For C5G G25A the value was 0.981; for C5G U7C A36C A57U C61A C66G, not above 0.5; for C5G C66A, 0.703. For C5G U8A A15G G41C U47A the value was not above 0.5; for C5G G48A, 0.978. For C5G U13C A21C A57U A65U G68C the value was not above 0.5; for C5G G9C U35G C66U, not above 0.5; for C5U A20C G63A, 0.607. For the variant C5G G25A U54G C55U A70C, the yeast fitness was not above 0.5.

Turning to C5G G12C U19A C31A, the yeast fitness was not above 0.5. As for C5G G10C U13G A40G U54A, the figure is not above 0.5; as for C5G G9C A20G A40C G58A, not above 0.5.

In the case of C5G G9C A43G A70U, the yeast fitness was not above 0.5. For the variant C5G U47C G51A A65C, the yeast fitness turned out to be 0.548. As for C5G G51A A69U, the yeast fitness amounted to 0.528. For C5G C34A the value was 0.702; for C5U A14C C34G A37U A40U C66U, not above 0.5; for C5G U35C G44C C62A G68C A69U, not above 0.5. On to C5G U16A U19G A20C C27U C29U C30U A70G, for which the yeast fitness is not above 0.5. On to C5G C34U C66U, for which the yeast fitness was not above 0.5.

As for C5G G12A C31U C49G, the yeast fitness is not above 0.5.

Take C5U A15G A20C U26C G41C G52C A57U A65U: the yeast fitness is not above 0.5. As for C5G G58C A69C, the figure is 0.794; as for C5G G9A C30G, not above 0.5; as for C5G G17A A20C G52A A65U, not above 0.5.

On to C5G C34A G39C G52A G58A G63A, for which the yeast fitness is not above 0.5. As for C5G G38C, the figure is 0.565; as for C5U A21C A43C, not above 0.5; as for C5G G25C C62U, 0.721. On to C5U A14C G41C G58C C66U, for which the yeast fitness worked out at 0.523.

For C5G G17C G58C U59C, the yeast fitness amounted to 0.57. For C5G U16C A20G A70U, the yeast fitness was not above 0.5.

For C5G G17C, the yeast fitness is 0.651. For the variant C5G U13C C22G G23U C29G A45C G68C A69G, the yeast fitness stood at 0.531. For C5U A14G A21U G56C G68C the value was not above 0.5; for C5G U26G C34G A40C C46U, not above 0.5; for C5U A21C G44C, 0.529. In the case of C5G C33U A65C G68C, the yeast fitness was not above 0.5. As for C5G U32C A45G C46A, the figure is 0.907. As for C5U A14U C33G C46U A69C, the figure is not above 0.5. As for C5G C46G A65G, the figure is 0.594; as for C5U A14G G50C U53C C55U A57G, not above 0.5.

Consider C5U A14C A42U, for which the yeast fitness is not above 0.5. In the case of C5G G9C C29U C30U C55A A65G, the yeast fitness is not above 0.5. Consider C5G G10C A69C, for which the yeast fitness is 0.556. As for C5G G17A U26C, the figure is not above 0.5. For C5G U19G C22U A43G C49G the value was not above 0.5.

As to C5G G51C U54A A69U, the yeast fitness was determined as 0.562.

C5G G6C: the yeast fitness was found to be 0.718. For C5G U59G G63C the value was not above 0.5.

For C5G G17A U26C A70C, the yeast fitness was not above 0.5.

As for C5G G17A A20C C49G G63A, the yeast fitness is not above 0.5. As to C5G G12A A43G, the yeast fitness turned out to be 0.536. On to C5G C33A G41C, for which the yeast fitness was not above 0.5. As for C5U A14G G50C C55U A57G C66U, the figure is not above 0.5. As for C5G C33A A36C C66U, the figure is not above 0.5; as for C5G G17C C46U G50A, not above 0.5; as for C5G U59A, 0.896. On to C5G G9A A14C A37G C62G, for which the yeast fitness was not above 0.5. For C5G U8A the value was 0.641; for C5U A14G G51A A65C, not above 0.5; for C5G U7C G51C, 0.564. For C5G U32A A70U the value was not above 0.5; for C5G U28A A40C, 0.581; for C5G G25A G68U, 0.633. For C5G G51C C55G A57U C66U the value was not above 0.5; for C5G C66U G67A, 0.533; for C5G G18A G25A C61U A69G, 0.574.

C5G U13G C29U A40G C60U A65G: the yeast fitness is not above 0.5.

On to C5U A21C C31G G68C, for which the yeast fitness is not above 0.5.

For the variant C5G U8G A20C, the yeast fitness was not above 0.5. For C5G U28G G38C the value was not above 0.5; for C5G U26A A36C C61U, not above 0.5. As to C5G U26C C34G U54C, the yeast fitness is not above 0.5. With C5G C33A A65U, the yeast fitness was not above 0.5. For C5G G23A C31G the value was not above 0.5; for C5G U47A G56U G58C, not above 0.5.

For the variant C5U A15G U16C C66U, the yeast fitness was not above 0.5. For C5G U13G C27G C30A the value was not above 0.5; for C5U A15U U19C, 0.672.

For the variant C5G U16C C31U, the yeast fitness turned out to be 0.627. As for C5G U47C C66U, the figure is 0.627; as for C5G U28C U35A, 0.545. As for C5G G25A G56A, the figure is 0.803. With C5G U32A G56A, the yeast fitness stood at 0.634.

As to C5G G17A C22U U28C C46U G58A, the yeast fitness is not above 0.5. For C5G C34G C49U C55U the value was not above 0.5; for C5G G44A, 1.02; for C5G G44U, 0.626. As for C5G C46A A57G, the figure is 0.705; as for C5G C31A A45C, not above 0.5; as for C5G G12A A14G U35A, not above 0.5.

With C5G G48A A70U, the yeast fitness amounted to 0.803. For the variant C5G U7C C11U G25A, the yeast fitness was not above 0.5. In the case of C5G U7G, the yeast fitness was found to be 0.564.

For C5G U7A, the yeast fitness worked out at 0.792. For C5G U7C C11G G23C U26C C27U A42U the value was not above 0.5; for C5G G10A C11G U16G C33G, 0.551.

C5G U26C C29U: the yeast fitness is not above 0.5. On to C5G C34G A69U, for which the yeast fitness is not above 0.5. As for C5G U8A G41C G63A, the figure is not above 0.5.
